# In the library only some 4.5% were active in any assay of this set; here they are far more common.
# TAAR1 antag: antagonists of human TAAR1; inhibition, % at 3 µM; Q96RJ0; 360,000 tested, 1.5% active; CHO RD-HGA16 TAAR1, Fluo-8 calcium fluorescence, antagonist;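 active means inhibition above a per-plate cutoff, the mean inhibition of test compounds on that plate plus 3 SD, cut at about 49% in these data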;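 further: 0% = DMSO plus EC80 beta-PEA response and 100% = DMSO alone without agonist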
# Target sequence (Q96RJ0 whole entry, looked up): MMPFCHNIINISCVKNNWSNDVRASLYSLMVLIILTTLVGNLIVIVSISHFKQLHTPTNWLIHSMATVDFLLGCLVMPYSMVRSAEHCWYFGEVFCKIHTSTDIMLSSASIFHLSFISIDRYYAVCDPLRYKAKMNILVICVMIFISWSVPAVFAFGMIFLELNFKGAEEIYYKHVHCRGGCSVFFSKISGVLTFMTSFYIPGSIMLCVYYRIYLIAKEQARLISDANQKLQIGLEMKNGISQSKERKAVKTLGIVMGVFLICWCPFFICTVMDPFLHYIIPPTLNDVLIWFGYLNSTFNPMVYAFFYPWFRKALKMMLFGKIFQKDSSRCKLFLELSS
#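 Material: RD-HGA16 CHO cells with stable hTAAR1 and Gα16; Dosing: single nominal final test compound concentration of 3 µM; Schedule: seeding 17-24 h prior, 75-min 37 °C, 30-min RT dye loading; Detection: kinetic Fluo-8 calcium fluorescence measurement; Measure: % inhibition from peak post-agonist over basal fluorescence ratio; Benchmarks: vehicle and agonist controls.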
# OX1R antag-1: OX1R (human) antagonism; 330,000 tested, 1.8% active; inhibition, % at 6.6 µM; OX1R-expressing cells, FRET antagonist read-out; O43613; in the data active means inhibition mostly above about 38%, no sharp cut-off; inactive means mostly below about 40%;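 further: 0% = agonist challenge alone and 100% = reference antagonist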
# Target sequence (O43613 whole entry, looked up): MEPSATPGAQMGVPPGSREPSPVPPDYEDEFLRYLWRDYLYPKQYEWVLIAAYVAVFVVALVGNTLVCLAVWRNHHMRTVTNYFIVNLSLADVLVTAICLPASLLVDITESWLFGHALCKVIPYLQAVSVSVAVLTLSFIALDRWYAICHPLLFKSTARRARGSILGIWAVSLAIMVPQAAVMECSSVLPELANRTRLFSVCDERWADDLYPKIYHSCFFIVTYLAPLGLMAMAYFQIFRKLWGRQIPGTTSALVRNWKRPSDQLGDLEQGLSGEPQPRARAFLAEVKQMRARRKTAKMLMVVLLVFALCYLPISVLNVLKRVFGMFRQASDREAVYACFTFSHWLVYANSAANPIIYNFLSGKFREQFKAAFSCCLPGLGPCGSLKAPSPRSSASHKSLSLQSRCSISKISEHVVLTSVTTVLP
# OX1R antag-2: blocks the human orexin 1 receptor; O43613; CHO/OX1R cells, Fluo-8 calcium fluorescence, orexin A; inhibition, % at 5 µM; 330,000 tested, 0.43% active; AID 434989;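 active means inhibition above its plate's threshold, mean inhibition of all tested compounds on the plate plus 3 SD, cut at about 37% in these data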;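 further: 0% = orexin A challenge wells and 100% = SB-334867-A antagonist wells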
# TAAR1 agonist: human TAAR1 agonism | 360,000 tested, 0.99% active | Q96RJ0 | activation, % at 3 µM | AID 624467 | CHO RD-HGA16 TAAR1, Fluo-8 calcium fluorescence; vehicle wells 0%, saturating PEA agonist 100%;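 active means activation above the mean activation of all test compounds in the run plus 3 SD, cut at about 38% in these data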
#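 System: CHO RD-HGA16 cells carrying human TAAR1 plus Gα16; Incubation: 17-24 h seeding, 75 min 37 °C dye, 30 min RT; Measured by: Fluo-8 fluorescence, 5 s baseline then 140 s kinetic read; Control set: DMSO and PEA EC100; Replication: single well for each compound.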
# CHO parental Ca: counter-screen for OX1R antagonists: effect in parental CHO cells. 330,000 tested, 0.63% active. parental CHO-K1, ATP-induced calcium, Fluo-8 fluorescence. inhibition, % at 5.6 µM;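 active means inhibition above that plate's mean sample inhibition plus 3 SD, cut at about 26% in these data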;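 further: 0% = ATP-challenged DMSO wells and 100% = DMSO wells without ATP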
#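 Test system: untransfected parental CHO cell line. Compound: one dose, 5.6 µM nominal. Detection: intracellular calcium via Fluo-8 no-wash fluorescent dye. Measure: % inhibition. Benchmarks: ATP-challenged DMSO wells low, unchallenged DMSO wells high.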
# GPR7 antagonist: human neuropeptides B/W receptor 1 antagonism; P48145; GPR7-expressing cells, fluorescence antagonist assay; inhibition, % at 4.4 µM; 290,000 tested, 1.1% active; AID 1861; in the data active means inhibition above about 16%, passing the limit was not always enough;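 further: cells stimulated with the agonist NPW; 0% = agonist with vehicle and 100% = vehicle without agonist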
# TAAR1 nonsel count: nonselective antagonism, TAAR1 counter-screen; 2,400 tested, 77% active; counterscreen cell line, calcium fluorescence, antagonist mode; shares compounds with TAAR1 antag; AID 651780; inhibition, % at 3 µM; in the data active means inhibition above about 22%;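 further: CHO-Ga16 host cells stimulated with ATP at an EC80 level; 0% = agonist EC80 plus vehicle and 100% = vehicle without agonist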
# TAAR1 ant conf: confirmation of human TAAR1 antagonists. 2,400 tested, 40% active. shares compounds with TAAR1 antag. inhibition, % at 3 µM. AID 651785. TAAR1-expressing cells, fluorescence antagonist read-out; in the data active means inhibition above about 49%;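 further: CHO-Ga16 host cells challenged with agonist PEA near its EC80; 0% = agonist at EC80 plus vehicle and 100% = vehicle with no agonist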
# Ga16 ag counter: nonselective Ga16 agonist in TAAR1 antagonist counter-screen; Ga16-expressing cells, calcium fluorescence, agonist counterscreen; 2,400 tested, 18% active; shares compounds with TAAR1 antag; activation, % at 3 µM; in the data active means activation above about 12%;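 further: 0% = vehicle wells and 100% = saturating stimulus response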
# TAAR1 ag counter: counter-screen for human TAAR1 antagonists: TAAR1 agonists. shares compounds with TAAR1 antag. hTAAR1 cell line, fluorescence activation, agonist mode. activation, % at 3 µM. 2,400 tested, 2% active; in the data active means activation above about 37%;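 further: CHO cells stably expressing TAAR1 with calcium dye readout; 0% = DMSO vehicle and 100% = full agonist response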
# * = called active by the depositor; . = no result shown.
SMILES,TAAR1 antag,OX1R antag-1,OX1R antag-2,TAAR1 agonist,CHO parental Ca,GPR7 antagonist,TAAR1 nonsel count,TAAR1 ant conf,Ga16 ag counter,TAAR1 ag counter
CC(=O)c1ccc(Nc2nc(C(N)CC(C)C)cs2)cc1 (stereo not drawn),-22.9,.,.,7.0,.,.,.,.,.,.
O=C(N/N=C/c1ccc2cccc(OCc3ccccc3)c2n1)c1ccc(Br)cc1,61.9*,11.7,-14.1,9.6,-23.9,-15.4,21.0,46.9,4.5,2.0
COc1ccc([C@H]2CC(=O)C=C(c3cccc(Br)c3)C2)cc1OC,64.4*,31.8,-1.0,2.6,-17.7,.,19.1,44.8,1.9,0.5
COc1ccc2nc(N3CCN(C(=O)C4COc5ccccc5O4)CC3)sc2c1 (stereo not drawn),31.9,20.3,-16.3,9.2,-21.4,.,.,.,.,.
CCc1[nH]nc2c1C1(CCN(C(=O)OCc3ccccc3)CC1)C(C#N)=C(N)O2,63.0*,12.6,-21.6,33.4,-8.2,10.3,34.1*,56.9*,15.8*,30.2
Cc1ccc(S(=O)(=O)N2CCOCC2)cc1C(=O)OCC(=O)c1c(N)n(C)c(=O)n(C)c1=O,-8.8,-1.8,-6.1,6.2,-7.2,.,.,.,.,.
CCn1c(=O)c(C)nn2c3ccccc3nc12,-9.4,23.5,6.1,8.7,-4.0,7.3,.,.,.,.
CC1CCN(C2=C(NS(=O)(=O)c3ccc(Cl)cc3)C(=O)c3ccccc3C2=O)CC1,-10.1,30.4,-63.3,1.5,-31.9,-9.9,.,.,.,.
O=C(C1=C[C@H](c2coc3ccccc3c2=O)C[C@H](OCc2ccc(CO)cc2)O1)N1CCN(Cc2ccc3c(c2)OCO3)CC1,49.5*,34.6,-32.8,5.7,-20.0,11.2,20.8,16.8,4.1,0.9
CCc1ccc(S(=O)(=O)Nc2ccc(O)c3c(=O)cc(-c4ccccc4Cl)oc23)cc1,60.6*,31.9,-11.9,14.0,-18.4,.,4.4,25.4,7.3,16.2
COC(=O)c1[nH]c2ccccc2c1NC(=O)CN1CCN(c2cccc(Cl)c2)CC1,61.6*,-1.7,2.3,13.4,-10.9,-1.5,30.4*,47.4,9.0,3.5
O=C1OC[C@H]2CCCN2C(=O)[C@@H](CC(=O)N(CCO)Cc2ccccc2)C/C=C\C[C@@H]1Cc1ccc(F)cc1,56.5*,8.6,-14.1,20.8,-18.1,.,25.2*,34.4,8.2,6.2
CCOc1ccc(NC(=O)C2(c3ccc(OC)c(OC)c3)CCCC2)cc1,-7.2,18.5,-41.8,5.4,-22.3,-3.3,.,.,.,.
Cc1cc(-c2cc(NC(=O)Cc3c[nH]c4ccccc34)ccc2N(C)c2cccnc2)ccc1F,13.1,.,.,4.8,.,.,.,.,.,.
COCCOCC(O)CN1CCN(c2ccc(C)cc2)CC1 (stereo not drawn),-10.1,8.1,-7.0,0.3,-7.8,-2.1,.,.,.,.
CN1CCN(C(=O)c2cccc(S(=O)(=O)N3CCCC3)c2)CC1,-17.7,-0.3,2.8,8.6,0.9,.,.,.,.,.
O=C(Nc1cccc(S(=O)(=O)N2CCCCCC2)c1)c1cc(=O)c2ccccc2o1,78.8*,39.3,-9.8,12.8,3.5,-7.7,42.3*,57.3*,14.9*,12.7
Brc1ccc2nc(-c3cccs3)c(NCC3CCCO3)n2c1 (stereo not drawn),32.4,22.7,-25.7,10.2,-21.2,-9.0,.,.,.,.
OC(c1ccc(F)c(F)c1)c1nc(-c2ccc3ccccc3c2)cs1 (stereo not drawn),55.3*,.,.,22.7,.,.,32.4*,36.9,12.8*,13.8
COc1ccc(Br)cc1CN(C)C(C)C(=O)Nc1cccc(C(C)=O)c1 (stereo not drawn),-11.7,31.1,-42.0,9.5,-24.5,-14.2,.,.,.,.
Cc1sc2ncnc(N3CCC(C(=O)NNC(=O)COc4ccccc4F)CC3)c2c1C,65.2*,15.7,-20.8,16.7,-9.6,.,31.4*,47.0,9.6,26.6
COc1ccccc1CN(Cc1nc2ccccc2c(=O)[nH]1)S(=O)(=O)c1ccc(C)cc1,52.7*,24.6,-8.9,1.2,-25.5,-2.2,14.5,37.9,7.6,10.5
Cc1cc2c(cc1S(=O)(=O)N1CCN(c3ccc(Cl)cc3)CC1)OCCN2C,2.3,-6.5,-23.5,-1.6,2.5,-1.6,.,.,.,.
O=C(Nc1ccc(-c2cn3ccsc3n2)cc1)c1ccc(F)c(S(=O)(=O)N2CCOCC2)c1,91.1*,30.8,0.8,22.8,17.4,4.7,39.0*,74.9*,11.6*,7.2
CCNC(=O)C1CCCN1S(=O)(=O)c1ccc2ccccc2c1 (stereo not drawn),-18.0,15.6,-19.5,4.6,-5.8,-8.2,.,.,.,.
SMILES,TAAR1 antag,OX1R antag-1,OX1R antag-2,TAAR1 agonist,CHO parental Ca,GPR7 antagonist,TAAR1 nonsel count,TAAR1 ant conf,Ga16 ag counter,TAAR1 ag counter
CCCCNc1ccc(S(N)(=O)=O)cc1[N+](=O)[O-],.,41.6,-10.7,.,-3.1,-11.7,.,.,.,.
COCCCNC(=O)C[C@H]1C[C@@]2(C(=O)OC)C(=C[C@H](COCc3ccccc3)O[C@@H]2C)N(Cc2ccc3c(c2)OCO3)C1=O,-18.7,.,.,0.2,.,.,.,.,.,.
COc1cc(CC(=O)Nc2sccc2C(N)=O)cc(OC)c1OC,12.7,34.9,4.8,7.8,-24.2,-11.5,.,.,.,.
O=C(CSc1ccc(Cl)cc1)N1CCN(c2c(Cl)cccc2[N+](=O)[O-])CC1,65.2*,22.7,-1.9,4.9,-16.9,-4.5,25.0*,38.1,3.1,-2.4
COc1ccc(-c2cc(C(=O)N(C)CC(=O)Nc3ccccc3C(F)(F)F)c3ccccc3n2)cc1OC,66.7*,.,.,21.9,.,.,33.9*,49.1*,7.8,9.2
COC(=O)Nc1sc2c(c1C(=O)NCc1ccco1)CCCC2,106.6*,10.2,-20.3,-3.2,-11.3,-3.9,6.0,-8.1,4.2,4.7
O=C(Nc1cc(-c2nc3ncccc3o2)ccc1Cl)c1cccs1,60.1*,67.0*,-32.8,5.8,-22.7,-8.8,11.9,25.8,4.4,0.9
CC1(C)Cc2cccc(OCC(=O)Nc3ccccc3F)c2O1,-9.8,15.2,-32.8,3.1,-19.6,.,.,.,.,.
Cc1nc2ccccc2c(=O)n1/N=C/c1ccc(C(C)C)cc1,61.0*,-0.8,-14.2,3.5,-6.2,-6.5,30.9*,43.3,1.7,-2.6

# Compound activity deposited in PubChem BioAssay by The Scripps Research Institute Molecular Screening Center.
